In ChEMBL document CHEMBL1138144 (J Med Chem, 2006) one finds Ki and IC50 data, which are given here for 26 compounds.

SMILES strings stand for the structures. pIC50, pKi: −log10 of the molar value.

Assay [1] addresses T1, Sodium-dependent dopamine transporter (Homo sapiens, UniProt Q01959). The assay can be described thus: Displacement of [125I]RTI-55 from human DAT expressed in HEK293 cells. It counts as cell-based. The gist of the method:
(§1)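 Membranes from HEK293 cells expressing hDAT or hSERT, grown to 80% confluence, lysed in 2 mM HEPES/1 mM EDTA, spun and resuspended in 0.32 M sucrose. About 10–15 µg protein preincubated 10 min with compound in Krebs-HEPES pH 7.4 (0.1% DMSO final). Filtered on GF/C. Non-specific binding: 5 µM mazindol (DAT) or 5 µM imipramine (SERT). Duplicates, 2–3 experiments, IC50 converted to Ki by Cheng-Prusoff.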

The target of assay [2] is T1, Sodium-dependent dopamine transporter. The assay can be described thus: Inhibition of [3H] dopamine uptake into human DAT expressed in HEK293 cells. Format: functional, cell-based. The gist of the method:
(§2)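 Confluent HEK293 cells expressing hDAT or hSERT, scraped into Krebs-HEPES. Preincubated 10 min at 25°C with compound (0.1% DMSO final). Uptake started with [3H]dopamine or [3H]serotonin (20 nM final) and stopped after 10 min by filtration on PEI-soaked GF/C filters. Non-specific uptake: 5 µM mazindol (DAT) or 5 µM imipramine (SERT). IC50 from triplicate 6-concentration curves, 2–3 independent determinations.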

Assay [3] deals with T2, Sodium-dependent serotonin transporter (Homo sapiens, UniProt P31645). The assay can be described thus: Displacement of [125I]RTI-55 from human SERT expressed in HEK293 cells. It counts as cell-based. The essentials:
as §1
Background: Loss of bound radioactivity is the signal in a displacement assay; it reports binding, not function.

The target of assay [4] is T2, Sodium-dependent serotonin transporter. The assay can be described thus: Inhibition of [3H] serotonin uptake into human SERT expressed in HEK293 cells. It counts as functional, cell-based. The gist of the method: as §2
In assay [5] the target is T3, Sodium-dependent noradrenaline transporter (Homo sapiens, UniProt P23975). The assay can be described thus: Displacement of [125I]RTI-55 from human NET expressed in HEK293 cells. It counts as cell-based.
Assay [6] addresses T3, Sodium-dependent noradrenaline transporter. The assay can be described thus: Inhibition of [3H] norepinephrine uptake into human NET expressed in HEK293 cells. It counts as functional, cell-based.

T1 sequence (Q01959 whole entry): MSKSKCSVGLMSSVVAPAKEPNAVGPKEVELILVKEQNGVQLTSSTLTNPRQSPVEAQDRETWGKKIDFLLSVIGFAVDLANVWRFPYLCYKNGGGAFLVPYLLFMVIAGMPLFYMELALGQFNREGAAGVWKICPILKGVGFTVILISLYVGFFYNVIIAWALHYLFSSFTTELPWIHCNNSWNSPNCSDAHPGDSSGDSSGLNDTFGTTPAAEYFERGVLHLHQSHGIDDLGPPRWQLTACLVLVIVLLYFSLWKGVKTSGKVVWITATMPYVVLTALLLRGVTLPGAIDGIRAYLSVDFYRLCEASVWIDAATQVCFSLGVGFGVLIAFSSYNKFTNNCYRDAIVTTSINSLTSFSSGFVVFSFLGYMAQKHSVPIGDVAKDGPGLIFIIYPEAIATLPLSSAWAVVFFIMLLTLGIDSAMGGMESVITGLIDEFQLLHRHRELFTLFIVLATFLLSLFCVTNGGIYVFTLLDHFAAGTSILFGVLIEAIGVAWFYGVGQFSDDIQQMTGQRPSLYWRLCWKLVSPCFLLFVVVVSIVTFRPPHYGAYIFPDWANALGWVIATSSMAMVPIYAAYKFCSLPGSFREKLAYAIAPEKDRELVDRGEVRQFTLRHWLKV
T3 sequence (P23975 whole entry): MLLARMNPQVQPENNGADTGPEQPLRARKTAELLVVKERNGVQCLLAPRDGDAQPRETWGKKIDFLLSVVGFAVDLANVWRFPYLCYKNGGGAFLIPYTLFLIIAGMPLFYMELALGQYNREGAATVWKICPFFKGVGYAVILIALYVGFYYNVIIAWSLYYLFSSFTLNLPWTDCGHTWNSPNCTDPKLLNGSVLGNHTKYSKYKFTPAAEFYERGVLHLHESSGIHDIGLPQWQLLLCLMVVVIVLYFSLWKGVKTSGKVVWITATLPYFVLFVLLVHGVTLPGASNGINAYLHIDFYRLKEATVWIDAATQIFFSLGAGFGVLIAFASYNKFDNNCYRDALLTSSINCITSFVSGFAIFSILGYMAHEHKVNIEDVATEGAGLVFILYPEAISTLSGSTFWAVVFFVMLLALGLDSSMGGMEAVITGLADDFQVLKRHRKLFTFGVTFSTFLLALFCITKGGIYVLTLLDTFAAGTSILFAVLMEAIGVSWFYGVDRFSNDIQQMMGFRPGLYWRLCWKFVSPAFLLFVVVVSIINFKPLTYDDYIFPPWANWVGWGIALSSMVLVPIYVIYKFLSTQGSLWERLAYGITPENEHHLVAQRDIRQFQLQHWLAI
T2 sequence (P31645 whole entry): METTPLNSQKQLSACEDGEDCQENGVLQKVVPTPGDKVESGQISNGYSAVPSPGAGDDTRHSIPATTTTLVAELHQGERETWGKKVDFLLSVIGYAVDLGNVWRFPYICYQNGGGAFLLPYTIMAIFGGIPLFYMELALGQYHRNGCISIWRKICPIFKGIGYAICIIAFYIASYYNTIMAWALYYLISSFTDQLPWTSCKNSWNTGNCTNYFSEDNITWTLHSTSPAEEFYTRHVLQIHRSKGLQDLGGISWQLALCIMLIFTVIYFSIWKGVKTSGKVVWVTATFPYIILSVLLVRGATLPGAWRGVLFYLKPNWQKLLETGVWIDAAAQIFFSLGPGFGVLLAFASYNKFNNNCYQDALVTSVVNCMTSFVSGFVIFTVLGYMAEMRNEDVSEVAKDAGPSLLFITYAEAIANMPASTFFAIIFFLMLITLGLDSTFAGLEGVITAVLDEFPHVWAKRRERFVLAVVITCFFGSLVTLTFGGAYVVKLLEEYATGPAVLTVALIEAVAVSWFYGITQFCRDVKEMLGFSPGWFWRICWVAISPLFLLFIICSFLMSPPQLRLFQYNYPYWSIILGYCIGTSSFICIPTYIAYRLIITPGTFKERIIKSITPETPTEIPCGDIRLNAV

In the case of `CCCC(C(=O)c1ccc(-c2ccco2)cc1)N1CCCC1` (configuration not stated), the pKi was 6.98 in assay [1], 5.48 in assay [3] and 7.02 in assay [5]. The pIC50 in assay [2] is 6.91; in assay [4], 5.66; in assay [6], 7.03.

On to `CCCC(C(=O)c1ccc(Cl)c(Cl)c1)N1CCCCC1` (configuration not stated), for which the pKi in assay [1] was 6.84; in assay [3], 5.61; in assay [5] it was 5.63. In addition, the pIC50 in assay [2] was 6.18; in assay [4] it was less than 5.00; in assay [6], 6.10.

As to `CCCC(C(=O)c1ccc(C(=O)OC)cc1)N1CCCC1` (configuration not stated), the pKi in assay [1] was 6.44; in assay [3], 5.44; in assay [5] it was 5.94. For the same compound, the figures for the pIC50 in assay [2] and in assay [4] were 6.81 and 5.63, respectively.

As for `CCCC(C(=O)c1cccc(I)c1)N1CCCC1` (configuration not stated), the results for the negative logarithm of the Ki (pKi) in assay [1], in assay [3] and in assay [5] were 6.96, 5.85 and 6.17, respectively. The pIC50 was 7.28 in assay [2], 5.97 in assay [4] and 7.09 in assay [6].

Turning to `C=CCC(C(=O)c1ccc(Cl)c(Cl)c1)N1CCCC1` (configuration not stated), the values for the pKi in assay [1], in assay [3] and in assay [5] were 7.40, 5.97 and 6.29, respectively. Also, the values for the pIC50 in assay [2], in assay [4] and in assay [6] were 7.74, 6.36 and 7.60, respectively.

Turning to `CCCC(C(=O)c1ccc(I)cc1)N1CCCC1` (configuration not stated), the values for the negative-log Ki (pKi) in assay [1], in assay [3] and in assay [5] were 7.09, 6.52 and 6.51, respectively. Moreover, the pIC50 in assay [2] is 7.49; in assay [4], 6.71; in assay [6], 7.33.

Take `C=CCC(C(=O)c1ccc(C)cc1)N1CCCC1` (configuration not stated): the values for the pKi in assay [1], in assay [3] and in assay [5] were 7.04, less than 5.00 and 5.85, respectively. Moreover, the values for the pIC50 in assay [2] and in assay [6] were 7.26 and 7.06, respectively.

Consider `CCCC(C(=O)c1ccccc1)N1CCCC1` (configuration not stated), for which the pKi in assay [1] is 7.47; in assay [3] it was less than 5.00; in assay [5], 6.70. The negative logarithm of the IC50 (pIC50) in assay [2] is 7.28; in assay [6], 7.25.

Consider `CCC(C(=O)c1ccc(Cl)c(Cl)c1)N1CCCC1` (configuration not stated), for which the values for the pKi in assay [3] and in assay [5] were 6.09 and 6.58, respectively. Besides, the negative logarithm of the IC50 (pIC50) is 6.36 in assay [4] and 7.73 in assay [6].

In the case of `CCCC(C(=O)c1ccc(Cl)c(Cl)c1)N1CCCC1` (configuration not stated), the results for the pKi in assay [1], in assay [3] and in assay [5] were 7.94, 6.70 and 7.42, respectively. Besides, the pIC50 is 7.37 in assay [2], 6.22 in assay [4] and 7.68 in assay [6].

Regarding `CCCC(C(=O)c1ccc(C)cc1)N1CCCC1` (configuration not stated) [PYROVALERONE], the figures for the pKi in assay [1], in assay [3] and in assay [5] were 7.67, 5.42 and 6.71, respectively. In addition, the pIC50 in assay [2] is 7.28; in assay [4] it was 5.56; in assay [6] it was 7.55.

Take `CCCC(C(O)c1ccc(C)cc1)N1CCCC1` (mixture of isomers): the negative logarithm of the Ki (pKi) in assay [1], in assay [3] and in assay [5] was less than 5.00 throughout.

For the compound `CCCC(C(=O)c1ccc(C#N)cc1)N1CCCC1` (configuration not stated), the negative-log Ki (pKi) in assay [1] is 5.23; in assay [3], less than 5.00; in assay [5] it was less than 5.00. This compound also showed a pIC50 in assay [2] of 6.00.

Take `CCCC(C(=O)c1ccc(OC)c(OC)c1)N1CCCC1` (configuration not stated): the values for the pKi in assay [1], in assay [3] and in assay [5] were less than 5.00, 5.13 and less than 5.00, respectively. In assay [4], this compound had a negative logarithm of the IC50 (pIC50) of 5.81.

In the case of `CCCCNC(CCC)C(=O)c1ccc(Cl)c(Cl)c1` (configuration not stated), the values for the pKi in assay [1], in assay [3] and in assay [5] were 6.28, 5.29 and 5.38, respectively. In addition, the pIC50 in assay [2] was 5.92; in assay [4], less than 5.00; in assay [6], 5.60.

Regarding `CCCC(C(=O)c1ccc(F)cc1)N1CCCC1` (configuration not stated), the negative logarithm of the Ki (pKi) was 7.09 in assay [1], less than 5.00 in assay [3] and 6.08 in assay [5]. The pIC50 in assay [2] is 6.73; in assay [6] it was 6.77.

Take `CCCC(CN1CCCC1)C(=O)c1ccc(C)cc1` (configuration not stated): the pKi in assay [1] is less than 5.00; in assay [3] it was 5.39; in assay [5], less than 5.00. In assay [4], this compound showed a pIC50 of 5.32.

In turn, `CCC[C@H](C(=O)c1ccc(C)cc1)N1CCCC1` gave a negative-log IC50 (pIC50) in assay [2] of 5.75. Also, the pKi in assay [3] and in assay [5] was less than 5.00 each time.

For `CCCC(C(=O)c1ccc([N+](=O)[O-])cc1)N1CCCC1` (configuration not stated), the negative-log Ki (pKi) was 6.58 in assay [1], 5.61 in assay [3] and 5.57 in assay [5]. In addition, the pIC50 in assay [2] is 5.95; in assay [4], 5.95; in assay [6], 6.27.

With `CC#Cc1ccc(C(=O)C(CCC)N2CCCC2)cc1` (configuration not stated), the negative-log Ki (pKi) is 7.21 in assay [1], 5.17 in assay [3] and 7.16 in assay [5]. Also, the figures for the negative logarithm of the IC50 (pIC50) in assay [2], in assay [4] and in assay [6] were 7.93, 5.48 and 7.71, respectively.

As to `CCCC(C(=O)c1ccc(-c2cccn2C)cc1)N1CCCC1` (configuration not stated), the results for the negative logarithm of the Ki (pKi) in assay [1], in assay [3] and in assay [5] were 5.41, less than 5.00 and less than 5.00, respectively. In addition, in assay [2], the negative logarithm of the IC50 (pIC50) was 5.27.

With `Cc1ccc(C(=O)C(CC(C)C)N2CCCC2)cc1` (configuration not stated), the pKi is 7.86 in assay [1], 5.54 in assay [3] and 6.59 in assay [5]. The negative-log IC50 (pIC50) in assay [2] was 8.23; in assay [4] it was 5.69; in assay [6], 7.74.

Turning to `C#CCC(C(=O)c1ccc(C)cc1)N1CCCC1` (configuration not stated), the pKi in assay [1] was 5.64; in assay [3], less than 5.00; in assay [5], 5.39. Moreover, the pIC50 in assay [2] is 6.64; in assay [6] it was 6.46.

`CCCC(CN1CCCC1)C(=O)c1ccc(Cl)c(Cl)c1` (configuration not stated): the pKi in assay [1] was 5.82; in assay [3], 6.20; in assay [5] it was less than 5.00. Moreover, the negative-log IC50 (pIC50) in assay [2] is 5.54; in assay [4], 6.15.

In the case of `CCCC(C(=O)c1ccc(CO)cc1)N1CCCC1` (configuration not stated), the pKi is 7.31 in assay [1], less than 5.00 in assay [3] and 6.82 in assay [5]. In addition, the pIC50 in assay [2] was 7.35; in assay [6], 7.91.

Take `CCCC(C(=O)c1ccc(O)c(O)c1)N1CCCC1` (configuration not stated): the negative-log Ki (pKi) was 7.08 in assay [1], less than 5.00 in assay [3] and 6.66 in assay [5]. Moreover, the pIC50 in assay [2] was 7.38; in assay [6], 8.12.

Broadly, the pKi is −log10 of the Ki, conventionally taken in molar units. A lower pKi goes with a high Ki. The pIC50 is the IC50 on a negative log10 scale, so that one unit is a factor of ten. The low end stands for a high IC50, the high end for a low IC50.
